Measured values taken from ChEMBL document CHEMBL4118191, “Novel oxazolxanthone derivatives as a new type of α-glucosidase inhibitor: synthesis, activities, inhibitory modes and synergetic effect” (Bioorg Med Chem, 2018).
Calls of active or inactive are those of the source. The rule behind the calls is not given here.

What was measured:
[1] = Inhibition of Saccharomyces cerevisiae alpha-glucosidase using PNP glycoside as substrate preincubated for 30 mins followed by substrate addition measured after 60 secs by spectrophotometric method
Procedure, shortened: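 Yeast α-glucosidase was pre-incubated with inhibitor for 30 min at 37 °C before substrate addition. The reaction ran 60 s at 37 °C and was read by absorbance at 400 nm. Five inhibitor concentrations were bracketed around a first-round IC50 estimate, each in triplicate, and mean values were taken.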

[2] = Solubility of the compound; type: physicochemical
[3] = Non-competitive inhibition of Saccharomyces cerevisiae alpha-glucosidase using varying levels of PNP glycoside as substrate preincubated for 30 mins followed by substrate addition measured after 60 secs by Lineweaver-Burk plot analysis
Procedure, shortened: (§1)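 Mode of inhibition came from Lineweaver–Burk double-reciprocal plots. At each fixed inhibitor concentration, yeast α-glucosidase activity was measured over varying PNP glycoside concentrations. Enzyme–inhibitor mixtures were in 50 mM phosphate buffer, pH 6.8, with 5% v/v DMSO, and were pre-incubated 30 min at 37 °C before substrate addition. The reaction ran 60 s at 37 °C and was read at 400 nm.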

[4] = (§2) Synergistic inhibition of Saccharomyces cerevisiae alpha-glucosidase at 4:6 molar ratio of compound to 5-methoxy-2-(4-methoxyphenyl)-6H-xantheno [4, 3-d] oxazol-6-one using PNP glycoside as substrate preincubated for 30 mins followed by substrate addition measured after 60 secs by spectrophotometric method
Procedure, shortened: (§3)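 Yeast α-glucosidase IC50 was determined for the two-inhibitor mixture at a 4:6 molar ratio and for each inhibitor alone. Pre-incubation was 30 min at 37 °C, followed by a 60 s reaction at 37 °C read at 400 nm. Five concentrations were run in triplicate and means taken. Ratios compare single-compound IC50 with mixture IC50.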

[5] = test system: Saccharomyces cerevisiae; assay: as §2, with “1:1” for “4:6”, “method relative to control” for “method”
Procedure, shortened: (§4)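 Single-point inhibition of yeast α-glucosidase, tested individually and as a 1:1 molar mixture at a fixed total concentration of 2. Inhibitor and enzyme were pre-incubated 30 min at 37 °C, then substrate was added. The reaction ran 60 s at 37 °C with absorbance read at 400 nm. Percent inhibition is relative to control.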

[6] = test system: Saccharomyces cerevisiae; assay: Inhibition of Saccharomyces cerevisiae alpha-glucosidase at 2 uM using PNP glycoside as substrate preincubated for 30 mins followed by substrate addition measured after 60 secs by spectrophotometric method relative to control; procedure, shortened: as §4
[7] = test system: Saccharomyces cerevisiae; assay: as §2, with “1:1” for “4:6”, “method relative to compound alone” for “method”; procedure, shortened: as §4
[8] = test system: Saccharomyces cerevisiae; assay: Ratio of compound alone IC50 to compound IC50 in presence of 5-methoxy-2-(4-methoxyphenyl)-6H-xantheno [4, 3-d] oxazol-6-one for Saccharomyces cerevisiae alpha-glucosidase; procedure, shortened: as §3
[9] = test system: Saccharomyces cerevisiae; assay: Competitive inhibition of Saccharomyces cerevisiae alpha-glucosidase at 50 to 60 uM using varying levels of PNP glycoside as substrate preincubated for 30 mins followed by substrate addition measured after 60 secs by Lineweaver-Burk plot analysis; procedure, shortened: as §1
[10] = test system: Saccharomyces cerevisiae; assay: Ratio of IC50 for synergistic inhibition of Saccharomyces cerevisiae alpha-glucosidase assessed as 5-hydroxy-2-(4-methoxyphenyl)-6H-xantheno [4, 3-d] oxazol-6-one IC50 to IC50 for Saccharomyces cerevisiae alpha-glucosidase; procedure, shortened: as §3
[11] = test system: Saccharomyces cerevisiae; assay: as §2, with “1:1” for “4:6”, “5-hydroxy-2-(4-methoxyphenyl)-6H-xantheno” for “5-methoxy-2-(4-methoxyphenyl)-6H-xantheno”, “method relative to control” for “method”; procedure, shortened: as §4
[12] = test system: Saccharomyces cerevisiae; assay: as §2, with “1:1” for “4:6”, “5-hydroxy-2-(4-methoxyphenyl)-6H-xantheno” for “5-methoxy-2-(4-methoxyphenyl)-6H-xantheno”, “method relative to compound alone” for “method”; procedure, shortened: as §4

Row | IC50 [1] [µM] | Structure (SMILES) | other results
1 | 11 | O=c1c2ccccc2oc2c1c(O)cc1oc(-c3ccc(Br)cc3)nc12 | 
2 | 19.6 | COc1cc2oc(-c3ccccc3)nc2c2oc3ccccc3c(=O)c12 | solubility [2]: Soluble
3 | 6.3 | O=c1c2ccccc2oc2c1c(O)cc1oc(-c3c(F)cc(F)cc3F)nc12 | Ki [3]: 6.8 µM
4 | 7.3 | O=c1c2ccccc2oc2c1c(O)cc1oc(-c3ccc(O)cc3)nc12 | 
5 | 9.9 | COc1cc2oc(-c3ccc(Cl)cc3)nc2c2oc3ccccc3c(=O)c12 | solubility [2]: Soluble
6 | 6.7 | O=c1c2ccccc2oc2c1c(O)cc1oc(-c3ccc(F)cc3)nc12 | 
7 | 60.3 | OC[C@H]1NC[C@H](O)[C@@H](O)[C@@H]1O [DUVOGLUSTAT] | 
8 | 186 | O=c1c2ccccc2oc2cc(O)cc(O)c12 | 
9 | 38.5 | O=c1c2ccccc2oc2c1c(O)cc1oc(C3CCCCC3)nc12 | 
10 | 8.4 | O=c1c2ccccc2oc2c1c(O)cc1oc(-c3ccccc3F)nc12 | 
11 | 7.1 | COc1ccc(-c2nc3c(cc(O)c4c(=O)c5ccccc5oc43)o2)cc1 | IC50 [4]: 1.9 µM; inhibition [5]: 41.9%; inhibition [6]: 21.7%; fold change (FC) [7]: 2; Ki [3]: 5.3 µM; Ratio IC50 [8]: 3.5
12 | 8.3 | Nc1ccc(-c2nc3c(cc(O)c4c(=O)c5ccccc5oc43)o2)cc1 | 
13 | 18.3 | O=c1c2ccccc2oc2c1c(O)cc1oc(-c3ccccc3)nc12 | 
14 | 8.8 | O=c1c2ccccc2oc2c1c(O)cc1oc(-c3ccc(Cl)cc3)nc12 | 
15 | 8.9 | O=c1c2ccccc2oc2c1c(O)cc1oc(-c3cccc(F)c3)nc12 | 
16 | 19.1 | Cc1ccc(-c2nc3c(cc(O)c4c(=O)c5ccccc5oc43)o2)cc1 | 
17 | 286 | O=c1c2ccccc2oc2c([N+](=O)[O-])c(O)cc(O)c12 | 
18 | 26.9 | O=c1c2ccccc2oc2c1c(O)cc1oc(-c3ccc(C(F)(F)F)cc3)nc12 | 
19 | 127 | Nc1c(O)cc(O)c2c(=O)c3ccccc3oc12 | 
20 | 64.4 | Cc1nc2c(cc(O)c3c(=O)c4ccccc4oc32)o1 | inhibition [9]: Active
21 | 8.6 | COc1ccc(-c2nc3c(cc(OC)c4c(=O)c5ccccc5oc43)o2)cc1 | inhibition [6]: 20.3%; Ki [3]: 7.4 µM; solubility [2]: Soluble; Ratio IC50 [10]: 4; inhibition [11]: 41.9%; fold change (FC) [12]: 2
22 | 24.5 | O=c1c2ccccc2oc2c1c(O)cc1oc(-c3ccc([N+](=O)[O-])cc3)nc12 | 
